The target of one assay is T1, EUR_21100 (Agathobacter rectalis, UniProt A0ABF7PGZ5).
T1 sequence (A0ABF7PGZ5 45-1329): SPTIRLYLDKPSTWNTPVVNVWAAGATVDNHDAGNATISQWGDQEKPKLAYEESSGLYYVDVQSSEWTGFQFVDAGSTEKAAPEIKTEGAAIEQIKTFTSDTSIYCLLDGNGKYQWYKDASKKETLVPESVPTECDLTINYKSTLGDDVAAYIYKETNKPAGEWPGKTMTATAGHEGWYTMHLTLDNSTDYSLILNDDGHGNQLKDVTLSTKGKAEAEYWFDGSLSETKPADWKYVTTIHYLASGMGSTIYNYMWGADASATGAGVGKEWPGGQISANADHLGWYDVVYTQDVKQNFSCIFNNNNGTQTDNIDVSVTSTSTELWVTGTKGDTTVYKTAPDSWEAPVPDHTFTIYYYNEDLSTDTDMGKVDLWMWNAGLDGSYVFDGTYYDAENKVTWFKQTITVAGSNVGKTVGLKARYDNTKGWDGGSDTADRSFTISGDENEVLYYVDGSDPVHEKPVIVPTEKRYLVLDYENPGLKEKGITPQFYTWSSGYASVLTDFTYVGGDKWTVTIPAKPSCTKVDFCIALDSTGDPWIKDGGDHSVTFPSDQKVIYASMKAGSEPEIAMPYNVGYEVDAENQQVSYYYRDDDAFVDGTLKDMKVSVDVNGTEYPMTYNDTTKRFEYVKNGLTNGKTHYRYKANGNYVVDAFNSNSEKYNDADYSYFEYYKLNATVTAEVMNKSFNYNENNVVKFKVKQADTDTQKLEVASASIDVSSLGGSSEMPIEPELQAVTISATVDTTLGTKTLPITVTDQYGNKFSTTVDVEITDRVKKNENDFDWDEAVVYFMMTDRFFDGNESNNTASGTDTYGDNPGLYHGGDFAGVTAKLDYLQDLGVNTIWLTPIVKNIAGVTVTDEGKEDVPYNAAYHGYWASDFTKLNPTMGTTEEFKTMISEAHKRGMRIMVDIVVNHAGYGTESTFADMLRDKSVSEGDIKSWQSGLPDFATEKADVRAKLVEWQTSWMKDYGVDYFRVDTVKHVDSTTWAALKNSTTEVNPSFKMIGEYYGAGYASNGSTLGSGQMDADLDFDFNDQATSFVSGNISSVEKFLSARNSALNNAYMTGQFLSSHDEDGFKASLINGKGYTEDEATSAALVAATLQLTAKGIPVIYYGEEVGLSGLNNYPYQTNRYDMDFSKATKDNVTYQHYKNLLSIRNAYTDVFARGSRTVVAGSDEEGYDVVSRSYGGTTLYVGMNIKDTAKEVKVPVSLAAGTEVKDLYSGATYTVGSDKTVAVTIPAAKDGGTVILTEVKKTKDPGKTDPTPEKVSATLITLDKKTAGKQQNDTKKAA
Description: thin layer chromatography of products. Format: biochemical. As to conditions: 25 mM HEPES pH 6.5, 150 mM NaCl, 37 °C.

The target in assay [1] is T2, EUR_01830 (Agathobacter rectalis, UniProt A0ABF7PGY2).
T2 sequence (A0ABF7PGY2 24-422): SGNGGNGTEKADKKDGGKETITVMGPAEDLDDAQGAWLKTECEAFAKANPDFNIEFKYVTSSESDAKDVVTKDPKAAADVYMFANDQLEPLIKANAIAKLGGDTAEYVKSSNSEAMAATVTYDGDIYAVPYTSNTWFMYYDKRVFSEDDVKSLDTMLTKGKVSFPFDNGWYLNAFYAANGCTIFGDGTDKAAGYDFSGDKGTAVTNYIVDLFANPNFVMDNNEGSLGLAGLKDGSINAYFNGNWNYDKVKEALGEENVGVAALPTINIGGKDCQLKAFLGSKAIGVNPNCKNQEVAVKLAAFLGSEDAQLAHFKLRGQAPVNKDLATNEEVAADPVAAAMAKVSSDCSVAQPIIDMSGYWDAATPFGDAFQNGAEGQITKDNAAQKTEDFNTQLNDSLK
As to the kind of experiment: isothermal titration calorimetry. Format: binding. As to conditions: 20 mM HEPES, 100 mM NaCl pH 7.0, 25 °C.

The target of assay [2] is T2, EUR_01830. Description: isothermal titration calorimetry. Format: binding. As to conditions: read-out: EUR_01830 / Kd; 20 mM HEPES, 100 mM NaCl pH 7.0, 25 °C.
The next assay deals with EUR_31480. As to the kind of experiment: isothermal titration calorimetry. Format: binding, Agathobacter rectalis. As to conditions: read-out: EUR_31480 / Kd; 20 mM HEPES, 100 mM NaCl pH 7.0, 25 °C. In a few lines: (§1)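 Runs used a low-volume NanoITC at 25 °C. Protein (30–150 μM) was dialysed against 20 mM HEPES, 100 mM NaCl pH 7.0 and loaded in the sample cell, with water in the reference cell. Oligosaccharides (0.5–5 mM) were prepared in dialysis buffer and delivered as a small first injection plus 27 further injections. Stirring was at 350 rpm. Heat of reaction was recorded and fitted for Kd.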

Another assay has as its target T3, EUR_21010 (Agathobacter rectalis, UniProt C4ZGN9).
T3 sequence (C4ZGN9 26-464): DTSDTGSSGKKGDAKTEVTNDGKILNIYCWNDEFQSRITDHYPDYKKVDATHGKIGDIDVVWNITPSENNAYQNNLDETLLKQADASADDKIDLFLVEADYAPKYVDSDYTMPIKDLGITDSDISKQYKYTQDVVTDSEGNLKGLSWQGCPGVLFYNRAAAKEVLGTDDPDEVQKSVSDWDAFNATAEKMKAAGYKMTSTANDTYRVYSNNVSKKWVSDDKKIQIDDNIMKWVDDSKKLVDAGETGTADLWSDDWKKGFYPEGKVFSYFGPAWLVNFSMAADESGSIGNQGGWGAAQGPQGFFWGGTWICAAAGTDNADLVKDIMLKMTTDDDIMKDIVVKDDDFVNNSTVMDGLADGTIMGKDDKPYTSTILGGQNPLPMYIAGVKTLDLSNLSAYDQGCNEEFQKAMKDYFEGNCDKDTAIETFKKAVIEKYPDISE
Description: isothermal titration calorimetry. As to conditions: 20 mM HEPES, 100 mM NaCl pH 7.0, 25 °C. Format: binding.

Assay [3] has as its target T2, EUR_01830. As to the kind of experiment: isothermal titration calorimetry. Format: binding. The following applies: 20 mM HEPES, 100 mM NaCl pH 7.0, 25 °C; isotherm not fitted.
A further assay has as its target T4, EUR_01240 (Agathobacter rectalis, UniProt D6E1S8).
T4 sequence (D6E1S8 23-427): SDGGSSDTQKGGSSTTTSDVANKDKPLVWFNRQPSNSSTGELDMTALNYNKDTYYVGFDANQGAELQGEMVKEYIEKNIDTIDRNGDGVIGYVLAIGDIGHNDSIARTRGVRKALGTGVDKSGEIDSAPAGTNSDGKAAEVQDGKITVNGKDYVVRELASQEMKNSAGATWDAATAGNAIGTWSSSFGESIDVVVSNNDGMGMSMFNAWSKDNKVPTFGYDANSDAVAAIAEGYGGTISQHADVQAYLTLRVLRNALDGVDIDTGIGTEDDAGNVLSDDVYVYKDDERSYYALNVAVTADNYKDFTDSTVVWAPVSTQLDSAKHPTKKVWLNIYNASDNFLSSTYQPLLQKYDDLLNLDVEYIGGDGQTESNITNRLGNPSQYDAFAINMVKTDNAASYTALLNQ
As to the kind of experiment: isothermal titration calorimetry. Format: binding. As to conditions: read-out: EUR_01240 / Kd; 20 mM HEPES, 100 mM NaCl pH 7.0, 25 °C. A digest of the protocol:
as §1

Where two headings read alike, the source gives them in different places.

Consider `OC[C@H]1O[C@H](O[C@H]2[C@H](O)[C@@H](O)[C@@H](O[C@H]3[C@H](O)[C@@H](O)[C@@H](O[C@H]4[C@H](O)[C@@H](O)[C@@H](O[C@H]5[C@H](O)[C@@H](O)[C@@H](O[C@H]6[C@H](O)[C@@H](O)[C@@H](O[C@H]7[C@H](O)[C@@H](O)C(O)O[C@@H]7CO)O[C@@H]6CO)O[C@@H]5CO)O[C@@H]4CO)O[C@@H]3CO)O[C@@H]2CO)[C@H](O)[C@@H](O)[C@@H]1O` (stereo partly shown) [Maltoheptaose], for which the “thin layer chromatography of products” value at EUR_21100 was “can hydrolyze longer maltooligosaccharides such as maltohexaose and maltoheptaose”. On EUR_01830 [1] (read-out: EUR_01830 / Kd), the Kd came out at 288 ± 5.9 nM.
In the case of `OC[C@H]1O[C@H](O[C@H]2[C@H](O)[C@@H](O)[C@@H](O[C@H]3[C@H](O)[C@@H](O)C(O)O[C@@H]3CO)O[C@@H]2CO)[C@H](O)[C@@H](O)[C@@H]1O` (stereo partly shown) [Maltotriose], the Kd on EUR_01830 [2] is 550 ± 14 nM; on EUR_31480 it was 355 ± 0.4 nM.
Take `OC[C@H]1O[C@@H](O[C@H]2[C@H](O)[C@@H](O)[C@H](O[C@H]3[C@H](O)[C@@H](O)[C@H](O[C@H]4[C@H](O)[C@@H](O)C(O)O[C@@H]4CO)O[C@@H]3CO)O[C@@H]2CO)[C@H](O)[C@@H](O)[C@@H]1O` (stereo partly shown) [cellotetraose]: the Kd at EUR_21010 was 3010 nM.
For `OC[C@H]1O[C@H](OC[C@H]2O[C@H](O[C@H]3[C@H](O)[C@@H](O)[C@@H](O[C@H]4[C@H](O)[C@@H](O)C(O)O[C@@H]4CO)O[C@@H]3CO)[C@H](O)[C@@H](O)[C@@H]2O)[C@H](O)[C@@H](O)[C@@H]1O` (stereo partly shown) [GM], on EUR_01830 [1] (read-out: EUR_01830 / Kd), the Kd was found to be 9080 ± 618 nM.
In the case of `OC[C@H]1O[C@@H]2O[C@H]3[C@H](O)[C@@H](O)[C@@H](O[C@H]4[C@H](O)[C@@H](O)[C@@H](O[C@H]5[C@H](O)[C@@H](O)[C@@H](O[C@H]6[C@H](O)[C@@H](O)[C@@H](O[C@H]7[C@H](O)[C@@H](O)[C@@H](O[C@H]1[C@H](O)[C@H]2O)O[C@@H]7CO)O[C@@H]6CO)O[C@@H]5CO)O[C@@H]4CO)O[C@@H]3CO` [α-cyclodextrin], the Kd at EUR_01830 [1] was 39 900 ± 2 430 nM.
As for `OC[C@H]1O[C@H](OC[C@H]2O[C@H](O[C@H]3[C@H](O)[C@@H](O)[C@@H](O[C@H]4[C@H](O)[C@@H](O)[C@@H](OC[C@H]5O[C@H](O[C@H]6[C@H](O)[C@@H](O)[C@@H](O[C@H]7[C@H](O)[C@@H](O)C(O)O[C@@H]7CO)O[C@@H]6CO)[C@H](O)[C@@H](O)[C@@H]5O)O[C@@H]4CO)O[C@@H]3CO)[C@H](O)[C@@H](O)[C@@H]2O)[C@H](O)[C@@H](O)[C@@H]1O` (stereo partly shown) [GMM], the isothermal titration calorimetry result on EUR_01830 [3] is listed as “We obtained an isotherm with GMM, but these data could not be fit well enough”.
`OC[C@H]1OC(O)[C@H](O)[C@@H](O)[C@H]1O` (stereo partly shown) [Galactose]: the Kd at EUR_01240 is 415 ± 20.2 nM.
Turning to `OC[C@H]1O[C@H](O[C@H]2[C@H](O)[C@@H](O)[C@@H](O[C@H]3[C@H](O)[C@@H](O)[C@@H](O[C@H]4[C@H](O)[C@@H](O)C(O)O[C@@H]4CO)O[C@@H]3CO)O[C@@H]2CO)[C@H](O)[C@@H](O)[C@@H]1O` (stereo partly shown) [Maltotetraose], the Kd on EUR_31480 came out at 1670 ± 199 nM; at EUR_01830 [1] (read-out: EUR_01830 / Kd), 112 ± 19.8 nM.
Regarding `OC[C@H]1O[C@H](O[C@H]2[C@H](O)[C@@H](O)C(O)O[C@@H]2CO)[C@H](O)[C@@H](O)[C@@H]1O` (stereo partly shown) [Maltose], on EUR_31480, the Kd is 563 ± 66.4 nM.
Turning to `OC[C@H]1OC(O)[C@H](O)[C@@H](O)[C@@H]1O` (stereo partly shown) [Glucose], at EUR_01240, the Kd was found to be 1900 ± 460 nM.
Consider `OC[C@H]1O[C@H](O[C@H]2[C@H](O)[C@@H](O)[C@@H](O[C@H]3[C@H](O)[C@@H](O)[C@@H](O[C@H]4[C@H](O)[C@@H](O)[C@@H](O[C@H]5[C@H](O)[C@@H](O)C(O)O[C@@H]5CO)O[C@@H]4CO)O[C@@H]3CO)O[C@@H]2CO)[C@H](O)[C@@H](O)[C@@H]1O` (stereo partly shown) [Maltopentaose], for which the Kd on EUR_01830 [1] (read-out: EUR_01830 / Kd) turned out to be 194 ± 34.8 nM.
The same measure, in the same setting: next, `OC[C@H]1O[C@H](O[C@H]2[C@H](O)[C@@H](O)[C@@H](O[C@H]3[C@H](O)[C@@H](O)[C@@H](O[C@H]4[C@H](O)[C@@H](O)[C@@H](O[C@H]5[C@H](O)[C@@H](O)[C@@H](O[C@H]6[C@H](O)[C@@H](O)C(O)O[C@@H]6CO)O[C@@H]5CO)O[C@@H]4CO)O[C@@H]3CO)O[C@@H]2CO)[C@H](O)[C@@H](O)[C@@H]1O` (stereo partly shown) [Maltohexaose]: 160 ± 6 nM.
Compound `OC[C@H]1O[C@@H](O[C@H]2[C@H](O)[C@@H](O)C(O)O[C@@H]2CO)[C@H](O)[C@@H](O)[C@@H]1O` (stereo partly shown) [cellobiose] showed a Kd on EUR_21010 of 542 nM.

Values taken from PMC4437465 (Molecular microbiology, 2014).
